Molecules are shown by their SMILES. Values after ≈ are worked out from the molar mass of the structure shown. “Also recorded” adds a separate entry of the source.

Series [1] concerns S. aureus NRS119 (MRSA). Put plainly: MBC, plating onto TSA. The series is classed as cell-based, Staphylococcus aureus. The following applies: Staphylococcus aureus, MRSA|NRS119.
Series [2] has as its system S. aureus USA500 (MRSA). Put plainly: MBC, plating onto TSA. The series is classed as cell-based, Staphylococcus aureus. The following applies: Staphylococcus aureus, MRSA|USA500.
In series [3] the test system is two VISA isolates. Put plainly: MIC against VISA isolates. The format is cell-based. The note with it: Staphylococcus aureus.
For series [4], the system named is S. aureus VRS4 (VRSA). Briefly: MBC, plating onto TSA. The format is cell-based, Staphylococcus aureus. The following applies: Staphylococcus aureus, VRSA.
For series [5], the system named is S. aureus NRS37 (VISA). Put plainly: MIC, broth microdilution. The following applies: Staphylococcus aureus, NRS37|VISA. The format is cell-based, Staphylococcus aureus.
The subject of series [6] is S. aureus NRS19 (VISA). Put plainly: MBC, plating onto TSA. The note with it: Staphylococcus aureus, NRS19|VISA. The format is cell-based, Staphylococcus aureus.
The test system of series [7] is S. aureus VRS1 (VRSA). Briefly: MBC, plating onto TSA. The format is cell-based, Staphylococcus aureus. The following applies: Staphylococcus aureus, VRSA.
The test system of series [8] is S. aureus NRS194 (MRSA). Put plainly: MIC, broth microdilution. The series is classed as cell-based, Staphylococcus aureus. The following applies: Staphylococcus aureus, MRSA|NRS194.
In series [9] the test system is S. aureus NRS1 (VISA). Put plainly: MBC, plating onto TSA. The following applies: Staphylococcus aureus, NRS1|VISA. The series is classed as cell-based, Staphylococcus aureus.
In series [10] the test system is S. aureus USA 400 (MRSA). Put plainly: MBC, plating onto TSA. The format is cell-based, Staphylococcus aureus. The following applies: Staphylococcus aureus, MRSA|USA400.
For series [11], the system named is S. aureus USA300 (MRSA). Put plainly: MIC, broth microdilution. The series is classed as cell-based, Staphylococcus aureus. The note with it: Staphylococcus aureus, MRSA|USA300.
For series [12], the system named is S. aureus NRS194 (MRSA). Put plainly: MBC, plating onto TSA. The series is classed as cell-based, Staphylococcus aureus. The note with it: Staphylococcus aureus, MRSA|NRS194.
Series [13] deals with MRSA USA300. Put plainly: Time-kill analysis. The note with it: MRSA USA300, 3 × MIC, 37 °C. The format is cell-based, Staphylococcus aureus. In outline:
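Late-log-phase cells diluted to ~1 × 10^8 CFU/mL in MHB and exposed to test compound or vancomycin in triplicate at 37 °C. 20 μL samples taken at 0, 2, 4, 6, 8, 10, 12 and 24 h, serially diluted in PBS, and plated on TSA. Plates incubated 18–20 h at 37 °C, then viable CFU/mL counted. Data given as mean ± standard deviation.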

For series [14], the system named is methicillin-resistant Staphylococcus aureus (MRSA) ATCC 43300. Briefly: MIC, broth microdilution. The following applies: Staphylococcus aureus, ATCC43300|MRSA. The format is cell-based.
The test system of series [15] is S. aureus NRS37 (VISA). Briefly: MBC, plating onto TSA. The note with it: Staphylococcus aureus, NRS37|VISA. The series is classed as cell-based, Staphylococcus aureus.
Series [16] deals with S. aureus NRS1 (VISA). Briefly: MIC, broth microdilution. The format is cell-based, Staphylococcus aureus. The note with it: Staphylococcus aureus, NRS1|VISA.
Series [17] has as its system S. aureus VRS4 (VRSA). Put plainly: MIC, broth microdilution. The series is classed as cell-based, Staphylococcus aureus. The following applies: Staphylococcus aureus, VRSA.
The test system of series [18] is S. aureus NRS119 (MRSA). Briefly: MIC, broth microdilution. The format is cell-based, Staphylococcus aureus. The following applies: Staphylococcus aureus, MRSA|NRS119.
The subject of series [19] is S. aureus NRS19 (VISA). Put plainly: MIC, broth microdilution. The format is cell-based, Staphylococcus aureus. The following applies: Staphylococcus aureus, NRS19|VISA.
For series [20], the system named is S. aureus USA300 (MRSA). Put plainly: MBC, plating onto TSA. The series is classed as cell-based, Staphylococcus aureus. The following applies: Staphylococcus aureus, MRSA|USA300.
Series [21] concerns S. aureus NRS107 (MRSA). Briefly: MBC, plating onto TSA. The note with it: Staphylococcus aureus, MRSA|NRS107. The series is classed as cell-based, Staphylococcus aureus.
Series [22] has as its system S. aureus VRS5 (VRSA). Briefly: MIC, broth microdilution. The series is classed as cell-based, Staphylococcus aureus. The following applies: Staphylococcus aureus, VRSA.
The subject of series [23] is S. aureus VRS5 (VRSA). Briefly: MBC, plating onto TSA. The format is cell-based, Staphylococcus aureus. The note with it: Staphylococcus aureus, VRSA.
For series [24], the system named is S. aureus NRS107 (MRSA). Put plainly: MIC, broth microdilution. The series is classed as cell-based, Staphylococcus aureus. The following applies: Staphylococcus aureus, MRSA|NRS107.
Series [25] concerns S. aureus ATCC 43300 (MRSA). Briefly: MBC, plating onto TSA. The format is cell-based, Staphylococcus aureus. The note with it: Staphylococcus aureus, ATCC43300|MRSA.
In series [26] the test system is S. aureus USA500 (MRSA). Put plainly: MIC, broth microdilution. The format is cell-based, Staphylococcus aureus. The note with it: Staphylococcus aureus, MRSA|USA500.
Series [27] has as its system three VRSA strains. Put plainly: MIC against VRSA strains. The format is cell-based. The note with it: Staphylococcus aureus.
Series [28] has as its system S. aureus USA 400 (MRSA). Briefly: MIC, broth microdilution. The note with it: Staphylococcus aureus, MRSA|USA400. The format is cell-based, Staphylococcus aureus.
Series [29] concerns S. aureus VRS1 (VRSA). Put plainly: MIC, broth microdilution. The series is classed as cell-based, Staphylococcus aureus. The following applies: Staphylococcus aureus, VRSA.
Series [30] relates to human embryonic kidney (HEK293) cell line. Put plainly: In vitro cytotoxicity, MTS assay. The note with it: 40 μg/mL.
For series [31] the following is noted: human, microsomes, pH 7.4.

Consider `CN[C@H](CC(C)C)C(=O)N[C@H]1C(=O)N[C@@H](CC(N)=O)C(=O)N[C@H]2C(=O)N[C@H]3C(=O)N[C@H](C(=O)N[C@H](C(=O)O)c4cc(O)cc(O)c4-c4cc3ccc4O)[C@H](O)c3ccc(c(Cl)c3)Oc3cc2cc(c3O[C@@H]2O[C@H](CO)[C@@H](O)[C@H](O)[C@H]2O[C@H]2C[C@](C)(N)[C@H](O)[C@H](C)O2)Oc2ccc(cc2Cl)[C@H]1O` [Vancomycin, reference compound], for which the MBC is below 1.5 µg/mL in series [1]; 0.7 µg/mL (≈ 0.483 µM) in [2]; above 190 µg/mL in series [4]; below 1.5 µg/mL in series [6]; above 190 µg/mL in [7]; 3 µg/mL (≈ 2.07 µM) in series [9]. For the same compound, the MBC is 0.7 µg/mL (≈ 0.483 µM) in series [10]; 0.7 µg/mL (≈ 0.483 µM) in [12]; 3 µg/mL (≈ 2.07 µM) in series [15]; 0.7 µg/mL (≈ 0.483 µM) in series [20]; below 1.5 µg/mL in series [21]; above 190 µg/mL in [23]. In [25], this compound had an MBC of 0.7 µg/mL (≈ 0.483 µM). The MIC was 3 µg/mL (≈ 2.07 µM) in [3]; 3 µg/mL (≈ 2.07 µM) in series [5]; 0.7 µg/mL (≈ 0.483 µM) in series [8]; 0.7 µg/mL (≈ 0.483 µM) in series [11]; 0.7 µg/mL (≈ 0.483 µM) in series [14]; 3 µg/mL (≈ 2.07 µM) in [16]. For the same compound, the MIC was above 190 µg/mL in series [17]; below 1.5 µg/mL in series [18]; below 1.5 µg/mL in series [19]; above 190 µg/mL in series [22]; below 1.5 µg/mL in [24]; 0.7 µg/mL (≈ 0.483 µM) in series [26]. The values for the MIC in series [27], in series [28] and in [29] were above 190 µg/mL, 0.7 µg/mL (≈ 0.483 µM) and above 190 µg/mL, respectively. The “time to completely eradicate MRSA growth” value in series [13] was 24 h.
Consider `[H]/N=C(\N)NN=C(C)c1sc(-c2ccc(-c3cccc4ccccc34)cc2)nc1C` [compound 25, (E)-2-(1-(4-Methyl-2-(4-(naphthalen-1-yl)phenyl)thiazol-5-yl)ethylidene)hydrazinecarboximidamide], for which the MBC in series [1] stood at 1.6 µg/mL (≈ 4 µM); in series [2] it was 3.2 µg/mL (≈ 8.01 µM); in [4] it was 3.2 µg/mL (≈ 8.01 µM); in series [6] it was 1.6 µg/mL (≈ 4 µM); in series [7], 3.2 µg/mL (≈ 8.01 µM); in series [9] it was 1.6 µg/mL (≈ 4 µM). Further, the MBC in series [10] came out at 1.6 µg/mL (≈ 4 µM); in series [12] it was 1.6 µg/mL (≈ 4 µM); in series [15], 1.6 µg/mL (≈ 4 µM); in series [20], 1.6 µg/mL (≈ 4 µM); in [21], 1.6 µg/mL (≈ 4 µM); in [23], 3.2 µg/mL (≈ 8.01 µM). Besides, the minimal bactericidal concentration (MBC) in series [25] was determined as 1.6 µg/mL (≈ 4 µM). For the same compound, the MIC in series [3], in [5], in series [8], in series [11], in series [14] (MRSA ATCC 43300) and in [16] was 1.6 µg/mL (≈ 4 µM) in each case. Also, the MIC in [17] was 3.2 µg/mL (≈ 8.01 µM); in [18], 1.6 µg/mL (≈ 4 µM); in series [19], 1.6 µg/mL (≈ 4 µM); in series [22], 3.2 µg/mL (≈ 8.01 µM); in series [24], 1.6 µg/mL (≈ 4 µM); in series [26], 1.6 µg/mL (≈ 4 µM). In addition, the results for the MIC in series [28] and in series [29] were 1.6 µg/mL (≈ 4 µM) and 3.2 µg/mL (≈ 8.01 µM), respectively. Also, the “toxicity to mammalian cells (MTS assay)” value in series [30] is “not toxic; also recorded: improved toxicity profile”. In addition, in [13], the “time to completely eradicate MRSA growth” value came out at 10 h.
Turning to `CC(=O)CC(c1ccccc1)c1c(O)c2ccccc2oc1=O` (stereo not drawn) [Warfarin], in series [31], the “NADPH-dependent CLint” value worked out at 0.0 µL/min/mg and the “NADPH-free CLint” value came to 0.0 µL/min/mg.

The record behind these values is PMC4716659 (European journal of medicinal chemistry, 2015).
